An excerpt weighted towards active compounds, which were near 3.5% of everything screened.
MrgX1 ag = human MrgX1 receptor agonism, primary screen. MrgX1-HEK293 cells, Fluo-4 calcium fluorescence, agonist mode; active compounds read high. B-score at 10 µM. AID 588627. 0.44% of 310,000 active;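 active means calcium response B-score plate-corrected fluorescence ratio at least 3 library SD, with starting fluorescence B-score inside 5 SD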
Target sequence (Q96LB2 whole entry, looked up): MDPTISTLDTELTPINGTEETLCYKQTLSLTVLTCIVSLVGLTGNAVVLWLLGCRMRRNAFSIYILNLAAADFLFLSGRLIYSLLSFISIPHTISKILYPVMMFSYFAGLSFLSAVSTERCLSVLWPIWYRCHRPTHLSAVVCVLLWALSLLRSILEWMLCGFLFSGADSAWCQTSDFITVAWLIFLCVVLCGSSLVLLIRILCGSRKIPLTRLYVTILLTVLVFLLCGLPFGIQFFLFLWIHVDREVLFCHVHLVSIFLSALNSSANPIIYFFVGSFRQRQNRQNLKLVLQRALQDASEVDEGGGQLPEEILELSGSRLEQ
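Material: HEK293 cells stably expressing human MrgX1 receptor | Quantity: 15,000 cells per well | Times: Cells plated overnight, dye loaded 0.5 h 37 °C, 0.5 h room temperature | Measured by: Kinetic Fluo-4 NW fluorescence of intracellular calcium | Control set: Positive and negative controls per plate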
RGS4 act = RGS4 potentiation or activation | HEK293 M3R/inducible RGS4, carbachol calcium flux Fluo4; active compounds read low | B-score at 10 µM | 0.92% of 310,000 active | AID 463111;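 active means B-score of the integrated calcium signal more than 4 SD below the library mean, with starting fluorescence not abnormally high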;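 further: negative B-score means reduced calcium response which marks RGS4 activation or potentiation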
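System – HEK293 FlpIn-TREx cells, stable M3R, doxycycline-inducible RGS4 · Reagent – ECmax carbachol challenge · Times – compound preincubation 20 min at room temperature before agonist · Technique – Fluo4 fluorescence kinetic imaging of calcium · Measure – B score of integrated Fluo4 ratio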
MrgX1 PAM = allosterically activates human MrgX1 receptor signaling; Q96LB2; MrgX1-HEK293, Fluo-4 calcium flux, FDSS; active compounds read high; B-score at 10 µM; 0.63% of 310,000 active;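 active means plate-corrected calcium response at least 3 library SD above typical, normal starting fluorescence, not activating the receptor alone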;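 further: compound read alongside a low EC10 to EC30 dose of BAM8-22 agonist; peak minus trough fluorescence over baseline measured at the second addition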
MrgX1 antag = antagonists of human MrgX1 receptor; AID 588676; B-score at 10 µM; MRGX1-HEK293 calcium flux, Fluo-4, BAM8-22 antagonism; active compounds read low; Q96LB2; 1.3% of 310,000 active;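 active means calcium-response B-score plate-corrected more than 3 library SD below zero, starting fluorescence within 5 deviations, no agonist response on first addition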;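 further: peak minus trough fluorescence over baseline after final BAM8-22 challenge near maximal dose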
RGS4 block = human RGS4 inhibition | 0.45% of 310,000 active | AID 463165 | B-score at 10 µM | HEK293 M3R/RGS4 inducible, Fluo-4 calcium flux; active compounds read high; triggered by carbachol at its EC20 | P49798;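 active means B-score, a plate-corrected calcium signal, over three deviations above library mean, with baseline fluorescence within five deviations of library mean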;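 further: RGS4 expression induced by doxycycline in cells with stable M3 receptor; B-score is computed from the integrated fluorescence ratio over baseline after carbachol; higher B-score means a larger calcium signal and so more RGS4 inhibition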
Target sequence (P49798 whole entry, looked up): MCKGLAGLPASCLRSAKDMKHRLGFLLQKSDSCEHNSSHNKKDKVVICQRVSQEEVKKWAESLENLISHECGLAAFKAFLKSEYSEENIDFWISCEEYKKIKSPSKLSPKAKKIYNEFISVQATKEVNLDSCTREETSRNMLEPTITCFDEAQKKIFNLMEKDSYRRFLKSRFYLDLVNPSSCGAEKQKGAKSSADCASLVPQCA
* marks the source's active call; other numbers are inactive results.

Oc1cccc(Nc2nc(NCC3CCCO3)c3ccccc3n2)c1 (configuration not stated) was read as MrgX1 ag inactive, RGS4 act inactive, MrgX1 PAM inactive, MrgX1 antag inactive and RGS4 block inactive.
For Cc1cc(NC(=O)CSc2nnc(N)s2)c([N+](=O)[O-])cc1C the results were MrgX1 ag inactive, RGS4 act inactive, MrgX1 PAM inactive, MrgX1 antag -7.05* and RGS4 block inactive.
For CC(C)(CNC(=O)c1ccc(NS(=O)(=O)c2ccc(F)cc2)cc1)N1CCOCC1 the results were MrgX1 ag inactive, RGS4 act inactive, MrgX1 PAM inactive, MrgX1 antag inactive and RGS4 block inactive.
COc1cccc(N2CCN(C(=O)C3CCCN(c4ncnc5c4nc4n5CCCCC4)C3)CC2)c1 (configuration not stated) was read as MrgX1 ag inactive, RGS4 act inactive, MrgX1 PAM inactive, MrgX1 antag inactive and RGS4 block inactive.
For Cc1nn(-c2cc(C(F)(F)F)ccc2Cl)c2nc(C(Cl)(Cl)Cl)[nH]c(=O)c12 the results were MrgX1 ag 42.6*, RGS4 act inactive, MrgX1 PAM inactive, MrgX1 antag inactive and RGS4 block inactive.
For Cn1ccnc1C1CCCCN1C(=O)c1cc(COc2ccc(F)cc2Cl)on1 (configuration not stated) the results were MrgX1 ag inactive, RGS4 act -7.44*, MrgX1 PAM inactive, MrgX1 antag inactive and RGS4 block inactive.
`O=C(/C=C/c1ccc(OC2CSC2)cc1)c1ccccc1` gave MrgX1 ag inactive, RGS4 act -7.53*, MrgX1 PAM inactive, MrgX1 antag inactive and RGS4 block inactive.
Screening COc1cccc(/C=N/Nc2snc(SC)c2C#N)c1O returned MrgX1 ag inactive, RGS4 act inactive, MrgX1 PAM inactive, MrgX1 antag -5.44* and RGS4 block inactive.
Screening COc1ccc(NC(=O)CSc2nnc(-c3ccccc3)n2N)cc1 returned MrgX1 ag inactive, RGS4 act inactive, MrgX1 PAM inactive, MrgX1 antag inactive and RGS4 block inactive.
Cc1cccc(C(=O)Nc2c(C(=O)N(C)C)cnn2-c2ccccc2)c1 was read as MrgX1 ag inactive, RGS4 act inactive, MrgX1 PAM inactive, MrgX1 antag inactive and RGS4 block inactive.
CN(C)CCN1C(=O)C(=O)/C(=C(/O)c2ccc(S(=O)(=O)N3CCOCC3)cc2)C1c1ccc(F)cc1 (configuration not stated) was read as MrgX1 ag inactive, RGS4 act inactive, MrgX1 PAM inactive, MrgX1 antag inactive and RGS4 block inactive.
`CCNC(=S)N(Cc1cc2cc(C)c(C)cc2[nH]c1=O)C1CCCC1` gave MrgX1 ag inactive, RGS4 act inactive, MrgX1 PAM inactive, MrgX1 antag inactive and RGS4 block inactive.
CC(=O)c1ccc(NC(=O)Cn2cnc(S(=O)(=O)N3CCC(C)CC3)c2)cc1 was read as MrgX1 ag inactive, RGS4 act inactive, MrgX1 PAM inactive, MrgX1 antag inactive and RGS4 block inactive.
Screening Cc1c(C(=O)N2CCN(c3ccccc3)CC2)sc2ncnc(N3CCC(C)CC3)c12 returned MrgX1 ag inactive, RGS4 act inactive, MrgX1 PAM inactive, MrgX1 antag inactive and RGS4 block inactive.
Screening O=C(O)CC(NC(=O)/C(=C/c1ccccc1)NC(=O)c1ccccc1)c1ccccc1 (configuration not stated) returned MrgX1 ag inactive, RGS4 act inactive, MrgX1 PAM inactive, MrgX1 antag inactive and RGS4 block inactive.
For CCC1C(=O)NCCN1C(=O)CCc1nnc(CCc2ccc(OC)cc2)o1 (configuration not stated) the results were MrgX1 ag inactive, RGS4 act inactive, MrgX1 PAM inactive, MrgX1 antag -5.68* and RGS4 block inactive.
COC(=O)CC1C(=O)NCCN1C(=O)Nc1ccc(Cl)cc1 (configuration not stated) was read as MrgX1 ag inactive, RGS4 act inactive, MrgX1 PAM inactive, MrgX1 antag inactive and RGS4 block inactive.
For Cc1c(NC(=O)COc2ccc(C(C)C)cc2)c(=O)n(-c2ccccc2)n1C the results were MrgX1 ag inactive, RGS4 act inactive, MrgX1 PAM inactive, MrgX1 antag inactive and RGS4 block inactive.
For CC1=NOC(=O)/C1=C/c1ccc(N(C)C)cc1 the results were MrgX1 ag 45.7*, RGS4 act inactive, MrgX1 PAM inactive, MrgX1 antag inactive and RGS4 block inactive.
For Cc1ccc(C(=O)NC2CCCN(c3ccc(C(F)(F)F)cn3)C2)cn1 (configuration not stated) the results were MrgX1 ag inactive, RGS4 act inactive, MrgX1 PAM inactive, MrgX1 antag inactive and RGS4 block inactive.
Screening O=C(Nc1ccc(OC(F)(F)F)cc1)Nc1cccc([N+](=O)[O-])c1 returned MrgX1 ag inactive, RGS4 act inactive, MrgX1 PAM inactive, MrgX1 antag -6.63* and RGS4 block inactive.
Cc1c(C(=O)Nc2ccc(Cl)cc2)c2ccccn2c1C(=O)c1ccc(F)cc1 was read as MrgX1 ag inactive, RGS4 act -9.11*, MrgX1 PAM inactive, MrgX1 antag inactive and RGS4 block inactive.
CC1CCC(C(C)C)C(OC(=O)Cn2c(-c3ccccc3)[n+](C)c3ccccc32)C1 (configuration not stated) was read as MrgX1 ag inactive, RGS4 act inactive, MrgX1 PAM inactive, MrgX1 antag -7.51* and RGS4 block inactive.
Screening Cc1ccc(NC(=O)c2cccc(NC(=O)/C=C/c3ccco3)c2)cc1C returned MrgX1 ag inactive, RGS4 act -9.62*, MrgX1 PAM inactive, MrgX1 antag inactive and RGS4 block inactive.
Nc1nnnn1/N=C/c1ccccc1OCc1ccc(Cl)cc1 was read as MrgX1 ag inactive, RGS4 act inactive, MrgX1 PAM inactive, MrgX1 antag inactive and RGS4 block inactive.
Screening O=C(O)c1cccc(-c2ccc(/C=N/Nc3ccc([N+](=O)[O-])cc3)o2)c1 returned MrgX1 ag inactive, RGS4 act inactive, MrgX1 PAM inactive, MrgX1 antag -7* and RGS4 block inactive.
For CCN(CC)c1ccc(/C=C2\SC(N)=NC2=O)cc1 the results were MrgX1 ag 33.1*, RGS4 act inactive, MrgX1 PAM inactive, MrgX1 antag inactive and RGS4 block inactive.
CCn1c(SCC(=O)OC)nc2sc3c(c2c1=O)CC(C)(C)OC3 was read as MrgX1 ag inactive, RGS4 act inactive, MrgX1 PAM inactive, MrgX1 antag inactive and RGS4 block inactive.
